Source: PubChem
Rows were chosen to be rich in hits. Some 3.3% of all compounds tested hit in one or more screens of this group.
SIAE inh: blocks human sialic acid acetylesterase; hit rate 0.69% among 370,000; Q9HAT2; AID 1053197; SIAE FP-Rh probe binding, fluorescence polarization; inhibition, % at 9.66 µM;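 active = inhibition above a cutoff: mean of compounds within the control limits plus 3 SD of those, cut at about 17% in these data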;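 also: 0% = plate median of compound wells and 100% = probe without SIAE protein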
rCAG binder: r(CAG) repeat RNA binding. hit rate 1.3% among 370,000. AID 651821. inhibition, % at 3 µM. TO-PRO-1 dye displacement fluorescence;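 active = inhibition above the plate cutoff, the mean of all test compounds on that plate plus 3 SD, cut at about 35% in these data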;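 also: 0% = DMSO alone and 100% = 100 µM mitoxantrone as full dye displacement; higher means more dye released from RNA so lower well fluorescence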
PRMT1 FP inh: blocks human protein arginine methyltransferase 1. recombinant PRMT1, activity-based probe fluorescence polarization. inhibition, % at 2.79 µM. hit rate 1.3% among 370,000;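 active = inhibition above about 21% made by adding two undisclosed values, limit read from the data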
ABHD4 inh: inhibits mouse alpha/beta hydrolase domain 4 | purified mABHD4, FP-Rh probe fluorescence polarization | Q8VD66 | hit rate 0.54% among 370,000 | inhibition, % at 8.92 µM;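 active = inhibition exceeding the mean over every tested compound plus 3 SD, cut at about 30% in these data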;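 also: 0% = plate median of compound wells and 100% = S159A mutant with DMSO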
Target sequence (Q8VD66 whole entry, looked up, the tested form may be a part): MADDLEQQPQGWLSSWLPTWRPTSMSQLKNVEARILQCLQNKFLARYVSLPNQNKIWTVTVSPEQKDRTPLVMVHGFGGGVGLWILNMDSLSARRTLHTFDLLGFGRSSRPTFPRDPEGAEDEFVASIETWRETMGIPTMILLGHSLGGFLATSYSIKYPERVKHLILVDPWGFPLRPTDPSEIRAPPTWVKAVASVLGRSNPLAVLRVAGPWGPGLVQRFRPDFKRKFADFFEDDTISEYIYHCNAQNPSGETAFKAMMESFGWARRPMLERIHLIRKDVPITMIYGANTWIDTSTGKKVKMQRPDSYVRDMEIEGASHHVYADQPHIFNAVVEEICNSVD
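Assay system: wild-type mouse ABHD4 protein; compound: single nominal dose of 8.92 µM, 0.89% DMSO final; schedule: 45 min + 60 min at 25 °C; measured by: FP readout, ex 525 nm / em 598 nm; evaluation: % inhibition of FP-Rh probe binding versus controls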
TCR-CD3 inh: blocks the human TCR-CD3 interaction; TAMRA-labeled TCR probe fluorescence, biochemical; inhibition, % at 9.4 µM; hit rate 0.37% among 360,000;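 also: recombinant mutant TCR 2C K166C tagged with TAMRA read by polarization; 0% = receptor in buffer alone and 100% = receptor with positive control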
BSA probe FL: interferes with TAMRA-BSA probe, flagging TCR-CD3 hits; shares compounds with TCR-CD3 inh; TAMRA-labeled BSA probe fluorescence counterscreen; inhibition, % at 9.4 µM; hit rate 10% among 1,200; in the data active = inhibition above about 23%;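 also: 0% = buffer low control and 100% = reference high control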
TCR-CD3 conf: TCR-CD3 interaction inhibition, confirmation; hit rate 48% among 1,200; TAMRA-labeled TCR probe fluorescence binding assay; inhibition, % at 9.4 µM; shares compounds with TCR-CD3 inh; AID 652036
rCAG bind conf: r(CAG) RNA repeat binding, confirmation; TO-PRO-1 dye displacement fluorescence; inhibition, % at 3 µM; shares compounds with rCAG binder; hit rate 70% among 4,300;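 active = inhibition above a per-plate cutoff, the mean inhibition of sample wells plus 3 SD, cut at about 35% in these data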;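 also: loss of TO-PRO-1 fluorescence as compound displaces dye from 1x1 AA loop RNA; 0% = DMSO only wells and 100% = 100 µM mitoxantrone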
DNA CAG counter: DNA CAG dye complex inhibition counter-screen; shares compounds with rCAG binder; d(CAG) DNA oligo TO-PRO-1 dye displacement, fluorescence; inhibition, % at 3 µM; hit rate 94% among 4,300; AID 652068;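 active = inhibition above its plate's cutoff, the mean test-well inhibition plus 3 SD, cut at about 4.8% in these data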;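 also: 0% = DNA dye mix with DMSO and 100% = 100 µM mitoxantrone; hits displace the dye from DNA and so lower well fluorescence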
* hit, by the source's call; x = not tested or not shown. Rule as the data show it, unless noted: active = inhibition above about 19%; inactive = the rest.

SMILES	SIAE inh	rCAG binder	PRMT1 FP inh	ABHD4 inh	TCR-CD3 inh	BSA probe FL	TCR-CD3 conf	rCAG bind conf	DNA CAG counter
COc1ccc(C(C[N+](=O)[O-])c2c(C)[nH]n(-c3ccccc3)c2=O)cc1 (stereo unspecified)	-2	13	15	-6	-5	x	x	x	x
Cc1ccc(-n2c(O)c(/C=N/NC(=O)C3COc4ccccc4O3)c3ccccc3c2=O)cc1 (stereo unspecified)	7	82*	0	25	20*	-7	34*	75*	38*
CCN(c1ccccc1)S(=O)(=O)c1cc(NC(=O)CSc2n[nH]c(=O)[nH]c2=O)ccc1Cl	-49	48*	1	-85	66*	23*	56*	32	15*
COCCNC(=O)C1CCCN(C(=O)c2sccc2C)CC1 (stereo unspecified)	-4	2	1	-2	12	x	x	x	x
COc1ccc([N+](=O)[O-])cc1NC(=S)NC(NC(=O)C(c1ccccc1)c1ccccc1)C(Cl)(Cl)Cl (stereo unspecified)	-66	47*	-3	-89	74*	33*	59*	39*	23*
COc1ccc(/C=C2\SC(=O)N(CC(=O)NNC(=O)c3ccccc3O)C2=O)cc1OC	-1	51*	6	-7	71*	-6	60*	46*	16*
O=C(N/N=C/c1cc([N+](=O)[O-])cc([N+](=O)[O-])c1O)/C(=C\c1cccs1)NC(=O)c1ccccc1	3	68*	3	29	47*	-2	45*	84*	53*
NC(=O)c1ccc(NC(=O)CN2CCN(S(=O)(=O)c3ccc4c(c3)OCCO4)CC2)cc1	-4	5	6	-12	-8	x	x	x	x
COC(=O)[C@]12C[C@H](CC(=O)NCc3ccc(C)o3)C(=O)N(Cc3ccco3)C1=C[C@H](COCc1ccccc1)O[C@@H]2C	7	7	3	0	x	x	x	x	x
CC1=CN2C(=N)/C(=C/c3ccc([N+](=O)[O-])o3)C(=O)N=C2S1	6	53*	21	14	72*	-16	2	30	15*
O=C(NN1C(=O)/C(=C/c2cccc(O)c2)SC1=S)c1ccccc1O	-1	75*	9	3	28*	-17	17	51*	16*
Cc1ccc(S(=O)(=O)N2C(c3cccc(Cl)c3)CC=C(C(=O)O)C2c2cccc(Cl)c2)cc1 (stereo unspecified)	-4	4	-1	17	4	x	x	x	x
CCOC(=O)C1CCCN(C(=O)c2cc(-c3ccco3)nc3ccccc23)C1 (stereo unspecified)	9	39*	20	11	21*	-12	15	32	15*
O=C(N/N=C/c1cc(Cl)cc([N+](=O)[O-])c1O)c1cccc(S(=O)(=O)N2CCOCC2)c1	12	68*	2	23	41*	-15	58*	56*	20*
COc1ccccc1NC(=O)NNC(=O)c1cc2ccccc2cc1O	13	42*	1	8	19*	-6	23*	34	11*
O=C(NNS(=O)(=O)c1ccccc1[N+](=O)[O-])c1cc2ccccc2cc1O	5	36*	5	25	20*	-8	10	18	7.6*
Cc1ccc(O)c(-c2cc(C(=O)Nc3ccc(S(=O)(=O)Nc4nccc(C)n4)cc3)[nH]n2)c1	-27	59*	0	-31	60*	-8	32*	49*	17*
COC(=O)CN1CCN(C(=O)c2nocc2C)CC1	2	1	-5	1	x	x	x	x	x
COc1ccc(CN(CC#Cc2ccccc2)Cc2ccccc2)c(OC)c1	-1	-1	-2	-9	x	x	x	x	x
COCC(=O)c1[nH]c2ccccc2c1C	-2	-2	2	6	4	x	x	x	x
O=C(COCc1ccccc1)N1CC[C@H]2[C@H](CCCN2Cc2ccccc2)C1	10	2	-2	-6	x	x	x	x	x
C[C@H]1[C@H](N)CC[C@@]23CCCN2C(=O)CCC[C@@H]13	2	x	1	0	x	x	x	x	x
COC(=O)C1CN(Cc2cn(Cc3ccc(OC)cc3)nn2)CCS(=O)(=O)N1Cc1ccc(F)cc1 (stereo unspecified)	0	2	5	1	x	x	x	x	x
Cc1ccc(-c2cc(-c3nnc(SCC(=O)Nc4cccc5ccccc45)n3N)[nH]n2)cc1	-7	11	0	5	x	x	x	x	x
O=C(CNC(=O)c1ccccc1Br)N/N=C\c1cc([N+](=O)[O-])cc(Br)c1O	-1	39*	1	11	69*	-5	61*	31	7.9*
SMILES	SIAE inh	rCAG binder	PRMT1 FP inh	ABHD4 inh	TCR-CD3 inh	BSA probe FL	TCR-CD3 conf	rCAG bind conf	DNA CAG counter
Cc1nc2[nH]c(=S)[nH]c2c(=O)[nH]1	13	-1	1	4	2	x	x	x	x
O=C(CSc1ccc(-c2ccco2)nn1)N1CCCCCC1	2	-1	7	2	9	x	x	x	x
O=C(Nc1nc(-c2ccco2)c(-c2ccco2)s1)c1cnccn1	14	44*	37*	23	38*	0	15	22	13*
Cc1ccc(S(=O)(=O)N2CCC(c3nc4ccccc4o3)CC2)s1	-4	6	-6	4	x	x	x	x	x
O=C(O)c1ccccc1/C=N/NC(=O)c1cc(-c2ccco2)nc2ccccc12	11	35*	15	11	20*	-8	25*	45*	21*
Cc1cc(=O)[nH]c(NNC(=O)c2ccc(Cl)cc2)n1	8	4	-4	2	2	x	x	x	x
S=C(NCc1ccc(Cl)cc1)OC1CCC12CCC(c1ccccc1)CC2 (stereo unspecified)	-8	8	1	-20	x	x	x	x	x
O=C(NNC(=O)c1cc2cc(Br)ccc2oc1=O)c1ccc(O)cc1O	-8	55*	3	27	46*	-15	35*	21	5.3*
N#Cc1c(SCC(=O)Nc2nncs2)sc2c(O)cc(=O)[nH]c12	-19	62*	46*	3	27*	-13	9	44*	15*
C=CCN1C(=O)[C@@H](CC(=O)NCCc2ccccc2OC)[C@]2(C(=O)OC)CCCCC=C12	3	2	1	3	x	x	x	x	x
O=C(NNc1nc2cc3c(cc2s1)OCCO3)c1ccccc1	7	7	13	9	-3	x	x	x	x
O=C1CC(=O)NC(SCC(=O)Nc2ccccc2[N+](=O)[O-])=N1	16	41*	28*	20	26*	-12	15	52*	24*
Nc1cccnc1Sc1ccc(Cl)cc1	2	2	-2	1	2	x	x	x	x
